Entries after “also recorded” stand apart in the source; their conditions may differ.
Experiments:
[1] = test system: normal cell lines; settings: cited from earlier work
[2] = biological target: α-Glucosidase (derived from Saccharomyces cerevisiae; EC3.2.1.20) (Saccharomyces cerevisiae, UniProt P53341); assay: In vitro α-glucosidase inhibitory study; assay type: biochemical
[3] = biological target: T1, α-glucosidase (Saccharomyces cerevisiae, UniProt P53341); assay: Thermodynamic analysis of the binding of compound 8g to α-glucosidase
Outline: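 Fluorescence intensity of yeast α-glucosidase at 340 nm followed over 298–338 K, with or without test compound (pH 6.8), under a two-state N↔U model. Denatured fraction, apparent K and ΔG° = −RT ln K were calculated, then fitted to the integrated Gibbs–Helmholtz equation (ΔCp 11.6 kJ/mol K). This gave Tm (half-denatured), ΔH°m and ΔS°m, with ΔH = TmΔS.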

[4] = biological target: T1, α-glucosidase; assay: Fluorescence spectroscopy measurements; assay type: binding; settings: 0–500 nM, excitation 280 nm, phosphate buffer pH 6.8
Outline: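 Fixed amount of yeast α-glucosidase in 3.0 ml with test compound at 0–500 nM, equilibrated 10 min. Steady-state emission spectra recorded 300–500 nm with excitation at 280 nm in a 1.0 cm quartz cell. Buffer-only spectra without enzyme subtracted as background.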

[5] = test system: male Wistar rats; assay: In vivo hypoglycemic activity assay; parameters: species or system rat; settings: for blood glucose effect (area under curve) vs negative control: sucrose 7.5 g/kg, one-way ANOVA
Outline: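 Sucrose 7.5 g/kg was given 30 min later. Tail-vein glucose measured by glucometer at 0, 30, 45, 60 and 120 min. Area under curve compared by one-way ANOVA; mean ± SD.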

[6] = biological target: T1, α-glucosidase; assay: Kinetic studies of α-glucosidase; assay type: biochemical
[7] = biological target: T1, α-glucosidase; settings: kinetic studies; cited from earlier work
[8] = biological target: T1, α-glucosidase; settings: read-out: α-glucosidase IC50; Fig. 1; cited from earlier work
[9] = cited from earlier work

Chain of α-Glucosidase (derived from Saccharomyces cerevisiae; EC3.2.1.20) (P53341 whole entry): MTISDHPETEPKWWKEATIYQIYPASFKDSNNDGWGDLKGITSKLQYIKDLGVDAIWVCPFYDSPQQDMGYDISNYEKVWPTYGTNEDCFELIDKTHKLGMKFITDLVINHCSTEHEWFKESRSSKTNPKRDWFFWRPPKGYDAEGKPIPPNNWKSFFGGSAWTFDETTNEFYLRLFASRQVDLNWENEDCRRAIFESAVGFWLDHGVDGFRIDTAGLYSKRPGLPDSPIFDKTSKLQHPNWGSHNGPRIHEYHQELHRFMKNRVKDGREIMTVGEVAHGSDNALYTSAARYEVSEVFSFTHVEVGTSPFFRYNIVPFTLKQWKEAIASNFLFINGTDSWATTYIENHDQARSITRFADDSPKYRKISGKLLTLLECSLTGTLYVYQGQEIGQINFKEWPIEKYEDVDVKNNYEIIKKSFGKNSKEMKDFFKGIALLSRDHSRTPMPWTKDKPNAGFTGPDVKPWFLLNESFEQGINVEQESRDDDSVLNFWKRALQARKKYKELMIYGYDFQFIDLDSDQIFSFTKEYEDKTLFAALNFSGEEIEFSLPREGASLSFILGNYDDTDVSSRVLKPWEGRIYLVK
T1 sequence (P53341 whole entry): as above

SMILES: O=C(NN=Cc1cn(-c2ccccc2)nc1-c1ccc([N+](=O)[O-])cc1)c1cc2ccccc2o1 [B, N’-((3-(4-nitrophenyl)−1-phenyl-1H-pyrazol-4-yl)methylene)benzofuran-2-carbohydrazide]
- cytotoxicity to normal cell lines [1]: non-toxic

SMILES: O=C(NN=CC(O)C(O)C(O)C(O)CO)c1cc(-c2ccccc2)[nH]n1 (stereo not drawn) [Compound 8a, N’-(2,3,4,5,6-Pentahydroxyhexylidene)−5-phenyl-1H-pyrazole-3-carbohydrazide]
- IC50 [2]: 1.2 µM

SMILES: O=C(NN=CC(O)C(O)C(O)C(O)CO)c1cc(-c2ccccc2F)[nH]n1 (stereo not drawn) [Compound 8b, 5-(2-Fluorophenyl)-N’-(2,3,4,5,6-pentahydroxyhexylidene)−1H-pyrazole-3-carbohydrazide]
- IC50 [2]: 53.9 ± 1.2 µM

SMILES: O=C(NN=CC(O)C(O)C(O)C(O)CO)c1cc(-c2ccccc2Cl)[nH]n1 (stereo not drawn) [Compound 8c, 5-(2-Chlorophenyl)-N’-(2,3,4,5,6-pentahydroxyhexylidene)−1H-pyrazole-3-carbohydrazide]
- IC50 [2]: 4.2 ± 0.1 µM

SMILES: O=C(NN=CC(O)C(O)C(O)C(O)CO)c1cc(-c2ccc(F)cc2)[nH]n1 (stereo not drawn) [Compound 8d, 5-(4-Fluorophenyl)-N’-(2,3,4,5,6-pentahydroxyhexylidene)−1H-pyrazole-3-carbohydrazide]
- IC50 [2]: 60.6 ± 1 µM

SMILES: O=C(NN=CC(O)C(O)C(O)C(O)CO)c1cc(-c2ccc(Cl)cc2)[nH]n1 (stereo not drawn) [Compound 8e, 5-(4-Chlorophenyl)-N’-(2,3,4,5,6-pentahydroxyhexylidene)−1H-pyrazole-3-carbohydrazide]
- IC50 [2]: 1 µM

SMILES: O=C(NN=CC(O)C(O)C(O)C(O)CO)c1cc(-c2ccc(Br)cc2)[nH]n1 (stereo not drawn) [Compound 8f, 5-(4-Bromophenyl)-N’-(2,3,4,5,6-pentahydroxyhexylidene)−1H-pyrazole-3-carbohydrazide]
- IC50 [2]: 35.2 ± 0.5 µM

SMILES: O=C(NN=CC(O)C(O)C(O)C(O)CO)c1cc(-c2ccc(Cl)cc2Cl)[nH]n1 (stereo not drawn) [Compound 8g, 5-(2,4-Dichlorophenyl)-N’-(2,3,4,5,6-pentahydroxyhexylidene)−1H-pyrazole-3-carbohydrazide]
- Tm of α-glucosidase ([3]; 60 nM compound): 314 K
- ΔSm° of α-glucosidase denaturation ([3]; 60 nM compound): 328.6 J mol^−1 K^−1
- Tm of α-glucosidase ([3]; 250 nM compound): 309 K
- ΔSm° of α-glucosidase denaturation ([3]; 250 nM compound): 466.9 J mol^−1 K^−1
- Tm of α-glucosidase ([3]; 500 nM compound): 304 K
- ΔHm° of α-glucosidase denaturation ([3]; 500 nM compound): 37.55 kcal/mol
- ΔSm° of α-glucosidase denaturation ([3]; 500 nM compound): 516.4 J mol^−1 K^−1
- fluorescence intensity of α-glucosidase [4]: increased intensity
- shift in the emission wavelength (λmax 340 nm) [4]: did not show significant shift
- IC50 [2]: 0.5 µM
- inhibition of α-glucosidase, times more potently than acarbose ([2]; relative to acarbose): 1500 times
- blood sugar levels in rats ([5]; doses comparable to acarbose): capable of lowering blood sugar levels; also recorded: effectively reduced
- blood glucose effect (area under curve) vs negative control ([5]; rat, oral 2.5 mg/kg): did not significantly differ
- blood glucose effect (area under curve) vs negative control ([5]; rat, oral 5 mg/kg, p-value < 0.05): significantly different
- blood glucose effect (area under curve) vs negative control ([5]; rat, oral 10 mg/kg, p-value < 0.05): significantly different
- effectiveness of 5 and 10 mg/kg doses vs each other and vs acarbose (5 mg/kg) ([5]; rat, oral, sucrose tolerance test): did not significantly differ
- Ki [6]: 0.46 µM
- type of inhibition ([6]; Lineweaver-Burk plot: Km increased, Vmax unchanged): competitive manner; also recorded: competitive inhibitor

SMILES: O=C(NN=CC(O)C(O)C(O)C(O)CO)c1cc(-c2ccc([N+](=O)[O-])cc2)[nH]n1 (stereo not drawn) [Compound 8h, 5-(4-Nitrophenyl)-N’-(2,3,4,5,6-pentahydroxyhexylidene)−1H-pyrazole-3-carbohydrazide]
- IC50 [2]: 80.5 ± 0.7 µM

SMILES: Cc1cccc(-c2cc(C(=O)NN=CC(O)C(O)C(O)C(O)CO)n[nH]2)c1 (stereo not drawn) [Compound 8i, N’-(2,3,4,5,6-Pentahydroxyhexylidene)−5-(m-tolyl)−1H-pyrazole-3-carbohydrazide]
- IC50 [2]: 12.1 ± 0.5 µM

SMILES: Cc1ccc(-c2cc(C(=O)NN=CC(O)C(O)C(O)C(O)CO)n[nH]2)cc1 (stereo not drawn) [Compound 8j, N’-(2,3,4,5,6-Pentahydroxyhexylidene)−5-(p-tolyl)−1H-pyrazole-3-carbohydrazide]
- IC50 [2]: 36.4 ± 0.2 µM

SMILES: COc1cccc(-c2cc(C(=O)NN=CC(O)C(O)C(O)C(O)CO)n[nH]2)c1 (stereo not drawn) [Compound 8k, 5-(3-Methoxyphenyl)-N’-(2,3,4,5,6-pentahydroxyhexylidene)−1H-pyrazole-3-carbohydrazide]
- IC50 [2]: 2.3 µM

SMILES: COc1ccc(-c2cc(C(=O)NN=CC(O)C(O)C(O)C(O)CO)n[nH]2)cc1 (stereo not drawn) [Compound 8l, 5-(4-Methoxyphenyl)-N’-(2,3,4,5,6-pentahydroxyhexylidene)−1H-pyrazole-3-carbohydrazide]
- IC50 [2]: 2.3 µM

SMILES: COc1ccc(-c2cc(C(=O)NN=CC(O)C(O)C(O)C(O)CO)n[nH]2)cc1OC (stereo not drawn) [Compound 8m, 5-(3,4-Dimethoxyphenyl)-N’-(2,3,4,5,6-pentahydroxyhexylidene)−1H-pyrazole-3-carbohydrazide]
- IC50 [2]: 438.6 ± 0.1 µM

SMILES: O=C(Cn1c(-c2ccc(Cl)cc2)nc2ccccc2c1=O)NN=Cc1cn(-c2ccccc2)nc1-c1ccc(Br)cc1 [E, N’-((3-(4-bromophenyl)−1-phenyl-1H-pyrazol-4-yl)methylene)−2-(2-(4-chlorophenyl)−4-oxoquinazolin-3(4H)-yl)acetohydrazide]
- mechanism of α-glucosidase inhibition [7]: competitive mechanism
- IC50 [8]: 60.5 µM

SMILES: COc1ccc(/C=C/c2cc(O)cc(OC3OC(CO)C(O)C(O)C3O)c2)cc1O (stereo not drawn) [F, 2-(3-hydroxy-5-((E)−3-hydroxy-4-methoxystyryl)phenoxy)−6-(hydroxymethyl)tetrahydro-2H-pyran-3,4,5-triol]
- bioavailability [9]: very low
- toxic effects [9]: no toxic effects

SMILES: O=C(NNC1OC(CO)C(O)C(O)C1O)c1cc(-c2ccccc2)on1 (stereo not drawn) [H, 5-phenyl-N’-(3,4,5-trihydroxy-6-(hydroxymethyl)tetrahydro-2H-pyran-2-yl)isoxazole-3-carbohydrazide]
- IC50 [8]: 292 µM

Reference: paper PMC11929827 (Scientific Reports, 2025)
